Series [1] concerns the target T1, Muscarinic acetylcholine receptor M1 (Homo sapiens) (UniProt P11229).
T1 sequence (whole entry): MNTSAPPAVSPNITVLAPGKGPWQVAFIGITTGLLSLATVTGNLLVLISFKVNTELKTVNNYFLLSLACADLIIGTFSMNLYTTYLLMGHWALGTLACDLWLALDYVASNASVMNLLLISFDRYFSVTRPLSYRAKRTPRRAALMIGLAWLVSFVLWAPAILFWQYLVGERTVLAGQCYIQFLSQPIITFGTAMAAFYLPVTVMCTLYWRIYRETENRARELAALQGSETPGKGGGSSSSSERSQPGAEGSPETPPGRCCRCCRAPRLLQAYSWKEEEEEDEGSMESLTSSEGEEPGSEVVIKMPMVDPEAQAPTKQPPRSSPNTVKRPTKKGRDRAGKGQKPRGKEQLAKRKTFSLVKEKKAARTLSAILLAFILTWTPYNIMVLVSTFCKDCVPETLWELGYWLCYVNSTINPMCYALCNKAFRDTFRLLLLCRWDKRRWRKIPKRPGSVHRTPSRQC
The series is described as follows: Positive allosteric modulator activity at human muscarinic M1 receptor expressed in CHO cells assessed as effect on acetylcholine-induced intracellular calcium mobilization by FLIPR assay. The series is classed as functional, cell-based. The method in brief:
(§1)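 CHO cells expressing human M1 were run with an EC20 concentration of acetylcholine. Calcium mobilization was read on a FLIPR384. Potency is reported as the inflection point. Percent max is the compound plus EC20 ACh response relative to the maximal acetylcholine effect.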
On the technique in general: A change in cytosolic calcium serves as a functional read-out for many receptors and channels.

The target in series [2] is T1, Muscarinic acetylcholine receptor M1 (Homo sapiens). Nature of the series: Positive allosteric modulator activity at human muscarinic M1 receptor expressed in CHO cells assessed as effect on acetylcholine-induced intracellular calcium mobilization by FLIPR assay relative to acetylcholine. The series is classed as functional, cell-based. Put shortly:
as §1

A short description of series [3]: Plasma protein binding in human serum by equilibrium dialysis method.
Series [4] in a line: Plasma protein binding in rat serum by equilibrium dialysis method.
Series [5] deals with T2, Muscarinic acetylcholine receptor M4 (Homo sapiens) (UniProt P08173).
T2 sequence (whole entry): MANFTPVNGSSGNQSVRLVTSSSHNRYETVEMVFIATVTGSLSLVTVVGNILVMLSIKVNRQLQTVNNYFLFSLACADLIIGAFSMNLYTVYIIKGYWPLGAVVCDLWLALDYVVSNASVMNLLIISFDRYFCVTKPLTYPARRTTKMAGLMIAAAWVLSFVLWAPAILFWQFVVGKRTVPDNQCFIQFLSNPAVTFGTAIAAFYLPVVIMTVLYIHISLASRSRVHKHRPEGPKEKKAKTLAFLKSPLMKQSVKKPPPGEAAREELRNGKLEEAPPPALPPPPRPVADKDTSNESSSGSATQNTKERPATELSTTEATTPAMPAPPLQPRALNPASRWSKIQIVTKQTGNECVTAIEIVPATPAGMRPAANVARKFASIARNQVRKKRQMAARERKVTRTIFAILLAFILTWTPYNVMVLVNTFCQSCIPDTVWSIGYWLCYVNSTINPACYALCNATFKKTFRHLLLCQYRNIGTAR
The series is described as follows: Positive allosteric modulator activity at human muscarinic M4 receptor expressed in CHO cells assessed as effect on acetylcholine-induced intracellular calcium mobilization by FLIPR assay. The series is classed as functional, cell-based.

In series [6] the target is Muscarinic acetylcholine receptor M3 (Homo sapiens) (UniProt P20309). The series is described as follows: Positive allosteric modulator activity at human muscarinic M3 receptor expressed in CHO cells assessed as effect on acetylcholine-induced intracellular calcium mobilization by FLIPR assay. The series is classed as functional, cell-based.
Series [7] concerns the target T3, Muscarinic acetylcholine receptor M2 (Homo sapiens) (UniProt P08172).
T3 sequence (whole entry): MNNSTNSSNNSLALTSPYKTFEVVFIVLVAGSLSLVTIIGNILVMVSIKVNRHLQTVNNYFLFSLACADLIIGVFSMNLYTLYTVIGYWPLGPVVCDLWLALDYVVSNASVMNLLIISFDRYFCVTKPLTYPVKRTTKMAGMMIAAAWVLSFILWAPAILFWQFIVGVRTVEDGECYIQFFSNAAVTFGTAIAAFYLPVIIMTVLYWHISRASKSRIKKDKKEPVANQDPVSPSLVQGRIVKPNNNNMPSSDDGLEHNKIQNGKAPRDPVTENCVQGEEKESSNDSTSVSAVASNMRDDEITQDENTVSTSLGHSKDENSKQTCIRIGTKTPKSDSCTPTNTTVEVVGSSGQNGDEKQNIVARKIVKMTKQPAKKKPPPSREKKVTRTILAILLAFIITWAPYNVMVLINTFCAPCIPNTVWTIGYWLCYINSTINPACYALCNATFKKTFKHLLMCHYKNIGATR
The series is described as follows: Positive allosteric modulator activity at human muscarinic acetylcholine M2 receptor expressed in CHO cells assessed as effect on acetylcholine-induced intracellular calcium mobilization by FLIPR assay. In kind it is functional, cell-based.

In series [8] the test system is Cerebrospinal fluid. The series is described as follows: Drug level in Sprague-Dawley rat CSF at 10 mg/kg, po. The series is classed as ADME, organism-based. More on the design: dose 10 mg/kg, route oral. Particulars: in vivo, read-out: Drug uptake.
Series [9] deals with Rattus norvegicus. The series is described as follows: Plasma concentration in Sprague-Dawley rat at 10 mg/kg, po. In kind it is ADME, organism-based. More on the design: dose 10 mg/kg, route oral. Particulars: in vivo.
Series [10] can be described thus: Ratio of drug level in brain to plasma in Sprague-Dawley rat at 10 mg/kg, po. The series is classed as ADME, organism-based. The arrangement: dose 10 mg/kg, route oral.
A short description of series [11]: Ratio of drug level in CSF to fraction unbound in plasma in rat. As to conditions: in vivo. In kind it is ADME. The method in brief: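 Sprague–Dawley rats dosed orally at 10 mg/kg in 0.5% methocel. CSF level divided by unbound plasma level. Unbound fraction comes from rat plasma protein binding by equilibrium dialysis.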
The test system of series [12] is Brain. Nature of the series: Drug level in Sprague-Dawley rat brain at 10 mg/kg, po. In kind it is ADME, organism-based. More on the design: dose 10 mg/kg, route oral. Particulars: in vivo, read-out: Drug uptake.
A short description of series [13]: Bioavailability in rat at 10 mg/kg, po and 2 mg/kg, iv. The series is classed as ADME, organism-based. Particulars: in vivo. The method in brief: (§2)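 Rat pharmacokinetics, oral dosing at 10 mpk and intravenous dosing at 2 mpk. Bioavailability, half-life and clearance derived from these profiles.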
Series [14] can be described thus: Ratio of drug level in CSF to fraction unbound in plasma in CF-1 mouse. In kind it is ADME. Particulars: in vivo. The method in brief: (§3)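 CF-1 wild-type and P-gp knockout mice were dosed, and plasma and CSF were taken 30 min later. The CSF to unbound plasma ratio was then calculated.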
The species named for series [15] is Mus musculus. Nature of the series: Effect on behavioral activity in mouse contextual fear conditioning model assessed as episodic memory. The series is classed as functional, organism-based.
Series [16] in a line: Clearance in rat at 10 mg/kg, po and 2 mg/kg, iv. The series is classed as ADME, organism-based. Particulars: in vivo. The method in brief: as §2
A short description of series [17]: Half life in rat at 10 mg/kg, po and 2 mg/kg, iv. In kind it is ADME, organism-based. Particulars: in vivo. Put shortly: as §2
The nature of series [18]: Ratio of drug level in CSF to fraction unbound in plasma in P-glycoprotein deficient mouse. In kind it is ADME. As to conditions: in vivo. Put shortly: as §3

Calls of active or inactive are those of the source.

Muscarinic acetylcholine receptor M3 (Homo sapiens), sequence (P20309 whole entry, looked up): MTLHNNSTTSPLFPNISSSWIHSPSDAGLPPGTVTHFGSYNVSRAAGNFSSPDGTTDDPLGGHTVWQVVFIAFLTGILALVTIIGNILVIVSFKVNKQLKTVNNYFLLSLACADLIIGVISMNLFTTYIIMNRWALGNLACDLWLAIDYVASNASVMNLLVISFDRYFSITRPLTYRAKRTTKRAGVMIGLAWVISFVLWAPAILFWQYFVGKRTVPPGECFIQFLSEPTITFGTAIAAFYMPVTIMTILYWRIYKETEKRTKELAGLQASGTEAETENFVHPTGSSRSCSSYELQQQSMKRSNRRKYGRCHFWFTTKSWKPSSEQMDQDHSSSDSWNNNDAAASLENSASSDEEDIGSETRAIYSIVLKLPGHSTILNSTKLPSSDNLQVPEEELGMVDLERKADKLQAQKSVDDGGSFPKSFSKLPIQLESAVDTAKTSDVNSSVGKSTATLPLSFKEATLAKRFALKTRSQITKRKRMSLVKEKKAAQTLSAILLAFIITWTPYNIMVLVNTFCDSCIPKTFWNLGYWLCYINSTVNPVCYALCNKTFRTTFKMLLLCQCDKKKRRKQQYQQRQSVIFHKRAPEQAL

One may read the Emax as the size of the effect at its maximum, as opposed to the concentration needed. What is called fraction unbound is the share of the substance not bound to proteins or other matrix. Higher therefore signals much free substance. Consider `O=C(O)c1cn(Cc2ccc(-c3ccccc3)cc2)c2ccsc2c1=O`, for which, in series [1], the IP came to 0.15 µM. Further, the Emax in [2] was found to be 90%. For the same compound, the fraction unbound was 0.013 in series [3] and 0.008 in series [4]. The result in series [5], in [6] and in series [7] was inactive.

As a reminder, the Kp is the ratio of the level in a tissue or fluid to that in plasma or blood. For the compound `Cn1cc(-c2ccc(Cn3cc(C(=O)O)c(=O)c4sccc43)nc2)cn1`, in series [1], the IP is 0.34 µM. The fraction unbound was 0.279 in [3] and 0.094 in series [4]. Also, the result in series [5], in series [6] and in [7] was inactive. Besides, the figures for the concentration in series [8], in series [9] and in [12] were 42 nM, 9420 nM and 159 nM, respectively. Besides, the Kp in series [10] was determined as 0.02. The Ratio in [11] came to 0.05.

In general, bioavailability refers to dose-corrected exposure relative to a reference, in per cent. As a reminder, the half-life is the time needed for the level to fall by half in the phase considered. Consider `O=C(O)c1cn(Cc2ccc(-n3cccn3)cc2)c2ccsc2c1=O`, for which the IP in series [1] stood at 0.52 µM. In series [13], this compound gave a bioavailability of 33%. For the same compound, the Ratio is given as 0.05 in [14], 0.21 in [11] and 0.16 in series [18]. The outcome in series [15], in series [5], in series [6] and in [7] was inactive. Also, the fraction unbound in [3] is 0.14; in [4], 0.132. The compound further displayed a clearance in series [16] of 6.8 mL/min/kg. The concentration in series [8] amounted to 123 nM; in series [9] it was 4240 nM; in [12] it was 316 nM. Also, the Kp in [10] was 0.07. The half-life in series [17] is 3.7 h.

As for `O=C(O)c1cn(Cc2ccc(-c3ccccc3)cc2)c2nccnc2c1=O`, the IP in series [1] was 0.78 µM. Moreover, the Emax in series [2] was 96%. Further, the fraction unbound in [3] and in series [4] was 0.023 throughout. For the same compound, the outcome in series [5], in [6] and in series [7] was inactive.

On to `O=C(O)c1cn(Cc2ccc(-c3ccccc3)cc2)c2sccc2c1=O`, for which the IP in series [1] stood at 0.37 µM. Moreover, the Emax in series [2] amounted to 78%. Moreover, the values for the fraction unbound in series [3] and in series [4] were 0.007 and 0.004, respectively. For the same compound, the result in series [5], in [6] and in [7] was inactive.

For `O=C(O)c1cn(Cc2ccc(-c3ccccc3)cc2)c2ncccc2c1=O`, the IP in series [1] came out at 0.58 µM. In series [2], the maximal response (Emax) is 56%. Moreover, the fraction unbound in series [3] is 0.008; in series [4] it was 0.003. For the same compound, the outcome in series [5], in series [6] and in [7] was inactive.

For the compound `Cc1ccn(-c2ccc(Cn3cc(C(=O)O)c(=O)c4ccncc43)cc2)n1`, the IP in series [1] came to 0.25 µM. Besides, the fraction unbound was 0.125 in series [3] and 0.011 in series [4]. Also, the outcome in series [5], in series [6] and in series [7] was inactive. The values for the concentration in [8], in series [9] and in series [12] were 24 nM, 78500 nM and 1200 nM, respectively. Besides, the Kp in [10] was 0.15. Also, the Ratio in series [11] stood at 0.03.

Source of the values: ChEMBL document CHEMBL1156154, “Heterocyclic fused pyridone carboxylic acid M(1) positive allosteric modulators” (Bioorg Med Chem Lett, 2010).
